Source: ChEMBL document CHEMBL1144404, “Aminoimidazolylmethyluracil analogues as potent inhibitors of thymidine phosphorylase and their bioreductive nitroimidazolyl prodrugs” (J Med Chem, 2005)

What was measured:
[1] = molecular target: Thymidine phosphorylase (Escherichia coli K-12) (UniProt P07650); experiment: Ratio of Kcat to Km for Escherichia coli thymidine phosphorylase
Outline: (§1)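 Continuous UV assay at 355 nm and 25 °C in 0.2 mL of 0.1 M potassium phosphate pH 7.4, using recombinant E. coli TP (ca. 0.00883 units per assay) added to start the reaction. Substrate is thymidine or 5-nitro-2'-deoxyuridine; phosphorolysis to 5-nitrouracil followed (εM 13300 M-1 cm-1 for substrate).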

[2] = molecular target: Thymidine phosphorylase (Escherichia coli K-12) (UniProt P07650); experiment: Catalytic constant against Escherichia coli thymidine phosphorylase; outline: as §1
[3] = molecular target: T1, Thymidine phosphorylase (Homo sapiens) (UniProt P19971); experiment: Catalytic constant against human thymidine phosphorylase
T1 sequence (whole entry): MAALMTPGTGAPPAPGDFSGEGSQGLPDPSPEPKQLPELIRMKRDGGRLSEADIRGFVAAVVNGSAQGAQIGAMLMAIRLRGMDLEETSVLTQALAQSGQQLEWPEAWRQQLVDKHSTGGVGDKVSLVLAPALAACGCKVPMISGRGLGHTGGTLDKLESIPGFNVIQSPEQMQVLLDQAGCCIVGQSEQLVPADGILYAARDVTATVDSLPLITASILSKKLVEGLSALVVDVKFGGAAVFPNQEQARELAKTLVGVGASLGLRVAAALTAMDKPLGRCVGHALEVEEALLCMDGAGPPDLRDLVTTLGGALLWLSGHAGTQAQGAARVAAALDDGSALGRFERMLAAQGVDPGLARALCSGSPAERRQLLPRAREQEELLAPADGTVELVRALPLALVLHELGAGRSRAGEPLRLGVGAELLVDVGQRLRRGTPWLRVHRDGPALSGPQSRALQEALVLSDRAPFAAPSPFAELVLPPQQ
Outline: (§2)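 Recombinant human TP expressed in V79 Chinese hamster cells, 0.065 absorbance unit per assay. Continuous spectrophotometric assay at 355 nm, 25 °C, 0.1 M phosphate buffer pH 7.4, 0.2 mL total volume, with 5-nitro-2'-deoxyuridine as substrate; kinetic constants from initial rates.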

[4] = molecular target: T1, Thymidine phosphorylase (Homo sapiens); experiment: Ratio of Kcat to Km against human thymidine phosphorylase; outline: as §2

Chain of Thymidine phosphorylase (Escherichia coli K-12) (P07650 whole entry, looked up): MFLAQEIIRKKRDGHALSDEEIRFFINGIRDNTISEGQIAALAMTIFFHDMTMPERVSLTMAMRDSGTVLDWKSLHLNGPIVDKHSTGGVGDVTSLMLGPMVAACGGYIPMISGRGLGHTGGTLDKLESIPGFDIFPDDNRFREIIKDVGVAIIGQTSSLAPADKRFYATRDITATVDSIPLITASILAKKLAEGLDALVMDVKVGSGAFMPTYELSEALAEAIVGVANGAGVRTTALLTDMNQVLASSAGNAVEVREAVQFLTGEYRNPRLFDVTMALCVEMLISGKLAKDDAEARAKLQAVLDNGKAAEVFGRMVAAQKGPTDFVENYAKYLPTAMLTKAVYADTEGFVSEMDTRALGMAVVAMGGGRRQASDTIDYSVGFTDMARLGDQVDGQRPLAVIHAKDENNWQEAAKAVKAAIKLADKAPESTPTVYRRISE

Row | Compound | Ratio [1] | k cat [2] | k cat [3] | Ratio [4]
1 | O=c1[nH]c(=O)n([C@H]2C[C@H](O)[C@@H](CO)O2)cc1[N+](=O)[O-] | 87000 M⁻¹ s⁻¹ | 20 s⁻¹ | 2.88 s⁻¹ | 18000 M⁻¹ s⁻¹
2 | Cc1cn([C@H]2C[C@H](O)[C@@H](CO)O2)c(=O)[nH]c1=O | 7.4e+06 M⁻¹ s⁻¹ | 1770 s⁻¹ | – | –
